Experimental findings from PubChem BioAssay are described below.

Assay [1] in a line: Her2 expression decrease, cell viability multiplex – SKBR3 breast tumor cells, AlphaScreen, ATP viability, primary screen (AID 461).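 As to Her2 level: lower value means less Her2 protein in the cells.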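 As to viability: percent of carrier control wells set as 100% viability.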 The note with it: SKBR3 Her2 protein level, 18-24 h, measured here: SKBR3 viability, ATP luminescence, at 10 µM.
Assay [2] concerns the target Receptor tyrosine-protein kinase erbB-2 (Homo sapiens) (UniProt P04626). The assay is described as above. The note with it: 18-24 h, at 10 µM, stronger effect = lower value.
Assay [3] is described as follows: reduced viability of SK-BR-3 breast cancer cells – cell-based, 24 h, human, pilot screen (AID 572;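 active = viability at or below 10% of carrier control in both of two separate runs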;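 also: compound exposure lasted between 18 and 24 h rather than exactly 24 h; 100% = carrier-treated control wells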). The note with it: SK-BR-3 viability, CellTiter-Glo luminescence, at 10 µM, stronger effect = lower value. Background: In ATP-based viability assays light output follows the ATP content of the culture.
A short description of assay [4]: HUVEC growth inhibition – cell-based, human, primary screen (AID 575;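 active = viability at or below 30% in both replicate assays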;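 also: 100% = median of untreated cell wells with 0.1% DMSO on each plate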). The note with it: HUVEC proliferation, CellTiter-Glo luminescence, 72 h; at 10 µM; stronger effect = lower value. The method in brief:
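material = primary HUVEC, no more than 12 passages | input = 1250 cells per well | controls = vehicle and MePR control wells | measured by = CTG luminescence | times = 72 h compound incubation | format = collagen-coated 384-well format | read-out = % viability vs DMSO wells | doses = single 10 µM dose, 0.1% DMSO, from 5x medium stock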

Assay [5] in a line: H69AR cell proliferation blockers – human, duplicate replicates, primary screen (AID 580;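 active = viability at or under a set limit in both replicates, limit being median viability minus 3 SD, cut at about 48% in these data, passing the limit was not always enough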;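 also: 100% = mean luminescence of untreated wells and 0% = no signal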). The note with it: H69AR lung tumor cells viability, ATP luminescence, 72 h; at 10 µM; stronger effect = lower value.
The nature of assay [6]: MRP1 drug-resistance reversers in H69AR cells – cell-based, doxorubicin co-treatment, pilot screen (AID 601;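 active = viability loss from added drug above about 55%, and viability with drug at most 40%, in both replicates, limit read from the data, passing the limit was not always enough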). The note with it: CellTiter-Glo, 72 h, at 10 µM; for differential viability (reversal): stronger effect = higher value.
Assay [7] can be described thus: yeast transport mutant growth inhibition pilot in 384-well plates, post-Golgi transport modulator project (AID 636; in the data active = inhibition above about 31%). The note with it: absorbance 615 nm, about 18 h, stronger effect = higher value.
Assay [8] in a line: growth suppression of yeast trafficking mutant, preliminary HTS, modulators of trafficking downstream of Golgi apparatus project, 1536-format plate, OD 615 nm (AID 637; in the data active = inhibition above about 30%). The note with it: yeast transport mutant growth, absorbance 615 nm, 18 h; stronger effect = higher value.
Where [9] appears, read: H69AR cells + 2 uM doxorubicin, measured here: viability with 2 uM doxorubicin, stronger effect = lower value.
[10] abbreviates: H69AR cells, compound alone cytotoxicity.

Structures are written as SMILES. Calls of active or inactive are those of the source.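 The calls were made as follows, unless noted: active = Her2 level under about 52% in both replicate screens, with viability over 70% of control (limit read from the data); inconclusive = Her2 under the limit in one screen only, or viability under 70%; inactive = Her2 level above the set limit.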

Receptor tyrosine-protein kinase erbB-2 (Homo sapiens), sequence (P04626 whole entry, looked up): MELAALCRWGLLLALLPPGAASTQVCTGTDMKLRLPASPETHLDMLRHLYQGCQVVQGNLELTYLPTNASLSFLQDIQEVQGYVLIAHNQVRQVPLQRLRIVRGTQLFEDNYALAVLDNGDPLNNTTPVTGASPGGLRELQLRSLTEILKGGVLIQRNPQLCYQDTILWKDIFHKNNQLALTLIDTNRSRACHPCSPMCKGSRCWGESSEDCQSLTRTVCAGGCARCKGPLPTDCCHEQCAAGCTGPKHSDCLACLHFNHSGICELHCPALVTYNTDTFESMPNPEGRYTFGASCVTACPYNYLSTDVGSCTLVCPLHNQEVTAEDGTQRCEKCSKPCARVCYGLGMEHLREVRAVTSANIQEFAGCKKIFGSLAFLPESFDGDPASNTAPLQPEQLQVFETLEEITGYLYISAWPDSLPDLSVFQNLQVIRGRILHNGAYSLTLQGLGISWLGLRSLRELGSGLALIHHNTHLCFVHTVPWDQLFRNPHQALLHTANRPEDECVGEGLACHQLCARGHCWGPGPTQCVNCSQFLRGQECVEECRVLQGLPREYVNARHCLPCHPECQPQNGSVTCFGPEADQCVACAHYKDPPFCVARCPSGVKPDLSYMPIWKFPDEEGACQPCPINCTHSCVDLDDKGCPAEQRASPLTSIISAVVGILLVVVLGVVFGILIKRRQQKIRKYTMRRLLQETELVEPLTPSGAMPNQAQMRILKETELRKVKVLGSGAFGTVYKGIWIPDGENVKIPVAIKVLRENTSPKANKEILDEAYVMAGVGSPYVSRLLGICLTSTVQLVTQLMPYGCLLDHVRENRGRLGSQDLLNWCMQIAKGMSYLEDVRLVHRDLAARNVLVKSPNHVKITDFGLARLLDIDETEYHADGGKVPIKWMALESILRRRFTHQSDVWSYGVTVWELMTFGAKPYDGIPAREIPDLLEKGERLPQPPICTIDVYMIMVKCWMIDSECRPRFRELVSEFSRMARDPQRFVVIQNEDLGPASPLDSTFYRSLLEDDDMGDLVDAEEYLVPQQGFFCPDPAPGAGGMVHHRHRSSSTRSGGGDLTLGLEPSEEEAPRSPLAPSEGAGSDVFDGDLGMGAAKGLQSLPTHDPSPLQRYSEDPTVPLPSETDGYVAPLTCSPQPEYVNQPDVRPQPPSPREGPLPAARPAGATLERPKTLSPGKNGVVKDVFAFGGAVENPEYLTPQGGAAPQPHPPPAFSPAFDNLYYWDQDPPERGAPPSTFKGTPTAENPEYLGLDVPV

Consider `Cc1csc(NC(=O)c2ccco2)n1`, for which the viability in assay [1] was 102%; in assay [3], 102% (inactive); in assay [4], 82.9% (inactive); in assay [5] it was 83.3% (inactive); in assay [6] (setting [9]), 81.4%; in assay [6] (setting [10]) it was 83.3%. Also, the Her2 level in assay [2] is 83.5% (inactive). Also, the differential viability (reversal) in assay [6] (H69AR cells + 2 uM doxorubicin) was 1.88% (inactive). Besides, the values for the inhibition in assay [7] and in assay [8] were -3.46% (inactive) and -5.5% (inactive), respectively.

For the molecule `CCN(CC)c1ccc(/C=N/n2nnnc2N)c(O)c1`, the viability in assay [1] is 119%; in assay [3], 119% (inactive); in assay [4], 57.6% (inactive); in assay [5], 14.4% (active); in assay [6] (setting [9]), 57.2%; in assay [6] (setting [10]) it was 14.4%. The Her2 level in assay [2] was 80% (inactive). Besides, the differential viability (reversal) in assay [6] (H69AR cells + 2 uM doxorubicin) is -42.7% (inactive). The values for the inhibition in assay [7] and in assay [8] were 0.52% (inactive) and -1.15% (inactive), respectively.

On to `CCN(CC)CCN1C(=O)C(O)=C(C(=O)c2ccco2)C1c1ccccn1` (stereo not given), for which the viability is 109% in assay [1]; 109% (inactive) in assay [3]; 88.9% (inactive) in assay [4]; 97.7% (inactive) in assay [5]; 96% in assay [6] (setting [9]); 97.7% in assay [6] (setting [10]). Further, the Her2 level in assay [2] was 93% (inactive). For the same molecule, in assay [6] (H69AR cells + 2 uM doxorubicin), the differential viability (reversal) is 1.63% (inactive). The inhibition is -3.82% (inactive) in assay [7] and 5.08% (inactive) in assay [8].

On to `N#CC1(c2ccccc2)CCC(=NO)CC1` (stereo not given), for which the viability in assay [1] is 106%; in assay [3], 106% (inactive); in assay [4], 90.2% (inactive); in assay [5] it was 98.1% (inactive); in assay [6] (setting [9]), 96.8%; in assay [6] (setting [10]), 98.1%. The Her2 level in assay [2] is 91.5% (inactive). Further, the differential viability (reversal) in assay [6] (H69AR cells + 2 uM doxorubicin) was 1.23% (inactive). Also, the inhibition in assay [7] is -3.7% (inactive); in assay [8], -2.06% (inactive).

In the case of `Cn1c(=O)c2c(nc(NCc3ccccc3)n2CCCc2ccccc2)n(C)c1=O`, the viability is 84% in assay [1]; 84% (inactive) in assay [3]; 69.5% (inactive) in assay [4]; 83.4% (inactive) in assay [5]; 93.2% in assay [6] (setting [9]); 83.4% in assay [6] (setting [10]). Further, the Her2 level in assay [2] is 88% (inactive). Besides, the differential viability (reversal) in assay [6] (H69AR cells + 2 uM doxorubicin) is -9.82% (inactive). Moreover, the inhibition in assay [7] was -0.81% (inactive); in assay [8] it was -3.11% (inactive).

`Cc1cc(C)cc(NC(=O)N2CCC(c3nc4ccccc4o3)CC2)c1`: the viability was 90.5% in assay [1]; 90.5% (inactive) in assay [3]; 88.9% (inactive) in assay [4]; 94.9% (inactive) in assay [5]; 93.2% in assay [6] (setting [9]); 94.9% in assay [6] (setting [10]). In assay [2], the Her2 level was 99% (inactive). Besides, in assay [6] (H69AR cells + 2 uM doxorubicin), the differential viability (reversal) is 1.69% (inactive). In addition, the inhibition in assay [7] is -4.8% (inactive); in assay [8], 1.8% (inactive).

Take `C=CCn1c(SCC(=O)O)nnc1-c1cccc(Cl)c1`: the viability in assay [1] is 116%; in assay [3], 116% (inactive); in assay [4], 103% (inactive); in assay [5], 109% (inactive); in assay [6] (setting [9]), 96.3%; in assay [6] (setting [10]), 109%. The Her2 level in assay [2] is 107% (inactive). For the same molecule, the differential viability (reversal) in assay [6] (H69AR cells + 2 uM doxorubicin) was 12.6% (inactive). For the same molecule, the inhibition is -5.19% (inactive) in assay [7] and -3.67% (inactive) in assay [8].

Regarding `CCOC(=O)Cn1nnnc1C(C(C)C)N(Cc1cc2c(C)cc(C)cc2[nH]c1=O)C1CCCC1` (stereo not given), the viability in assay [1] is 98%; in assay [3], 98% (inactive); in assay [4] it was 58.6% (inactive); in assay [5], 88.5% (inactive); in assay [6] (setting [9]) it was 89.9%; in assay [6] (setting [10]), 88.5%. The Her2 level in assay [2] was 102% (inactive). Also, in assay [6] (H69AR cells + 2 uM doxorubicin), the differential viability (reversal) was -1.4% (inactive). For the same molecule, the values for the inhibition in assay [7] and in assay [8] were -5.41% (inactive) and 16.6% (inactive), respectively.

In the case of `COc1ccc(-c2cc3n(n2)CCc2nc4ccccc4n2-3)cc1`, the viability in assay [1] was 95.5%; in assay [3] it was 95.5% (inactive); in assay [4], 87% (inactive); in assay [5] it was 93.3% (inactive); in assay [6] (setting [9]) it was 86.7%; in assay [6] (setting [10]) it was 93.3%. In addition, the Her2 level in assay [2] was 70% (inactive). Further, the differential viability (reversal) in assay [6] (H69AR cells + 2 uM doxorubicin) is 6.67% (inactive). For the same molecule, the inhibition in assay [7] is -5.2% (inactive); in assay [8], 0.48% (inactive).

Take `CC(C)=CCCC(C)N(C=O)C(C)CCC=C(C)C` (stereo not given): the viability in assay [1] is 84.5%; in assay [3], 84.5% (inactive); in assay [4] it was 76.3% (inactive); in assay [5] it was 87.8% (inactive); in assay [6] (setting [9]), 80.7%; in assay [6] (setting [10]) it was 87.8%. In addition, in assay [2], the Her2 level is 94% (inactive). In addition, the differential viability (reversal) in assay [6] (H69AR cells + 2 uM doxorubicin) is 7.05% (inactive). Moreover, the results for the inhibition in assay [7] and in assay [8] were -0.68% (inactive) and -2.7% (inactive), respectively.

`COc1ccc(Cl)cc1NC(=O)c1oc(C)nc1C`: the viability in assay [1] is 91%; in assay [3], 91% (inactive); in assay [4], 91% (inactive); in assay [5], 90.1% (inactive); in assay [6] (setting [9]) it was 92.3%; in assay [6] (setting [10]), 90.1%. In addition, the Her2 level in assay [2] was 71.5% (inactive). The differential viability (reversal) in assay [6] (H69AR cells + 2 uM doxorubicin) is -2.13% (inactive). In addition, the values for the inhibition in assay [7] and in assay [8] were -5.95% (inactive) and 6.5% (inactive), respectively.

Regarding `CC(C)(C)NCc1cc2ccccc2[nH]c1=O`, the viability in assay [1] was 90%; in assay [3], 90% (inactive); in assay [4], 99.1% (inactive); in assay [5], 93.2% (inactive); in assay [6] (setting [9]), 83.3%; in assay [6] (setting [10]), 93.2%. The Her2 level in assay [2] was 74.5% (inactive). Moreover, the differential viability (reversal) in assay [6] (H69AR cells + 2 uM doxorubicin) was 9.9% (inactive). In addition, the inhibition is -9.05% (inactive) in assay [7] and -2.5% (inactive) in assay [8].

For the molecule `O=C(O)CCNc1nc(-c2ccccc2)nc2ccccc12`, the viability in assay [1] was 87%; in assay [3] it was 87% (inactive); in assay [4], 96.3% (inactive); in assay [5], 91.1% (inactive); in assay [6] (setting [9]), 93.8%; in assay [6] (setting [10]) it was 91.1%. In assay [2], the Her2 level is 102% (inactive). The differential viability (reversal) in assay [6] (H69AR cells + 2 uM doxorubicin) was -2.72% (inactive). Also, the inhibition was -0.13% (inactive) in assay [7] and -1.11% (inactive) in assay [8].

`Cc1cccc(-c2noc(CCC(=O)Nc3ccccc3)n2)c1`: the viability in assay [1] was 106%; in assay [3] it was 106% (inactive); in assay [4], 79.4% (inactive); in assay [5] it was 91.2% (inactive); in assay [6] (setting [9]), 84.9%; in assay [6] (setting [10]) it was 91.2%. Moreover, in assay [2], the Her2 level was 93% (inactive). Besides, the differential viability (reversal) in assay [6] (H69AR cells + 2 uM doxorubicin) is 6.29% (inactive). Also, the results for the inhibition in assay [7] and in assay [8] were -7.3% (inactive) and -11.2% (inactive), respectively.

In the case of `CC(=O)c1cccc(NC(=O)N2CCCC2C(=O)NCc2ccc(C)cc2)c1` (stereo not given), the viability in assay [1] was 104%; in assay [3], 104% (inactive); in assay [4], 92.5% (inactive); in assay [5], 95.6% (inactive); in assay [6] (setting [9]), 87.1%; in assay [6] (setting [10]), 95.6%. In addition, the Her2 level in assay [2] was 93.5% (inactive). Also, the differential viability (reversal) in assay [6] (H69AR cells + 2 uM doxorubicin) was 8.41% (inactive). Moreover, the values for the inhibition in assay [7] and in assay [8] were -8.92% (inactive) and 8.33% (inactive), respectively.

The term viability denotes a read-out of living cells in per cent, often relative to untreated cells. One may read the inhibition as the relative decrease from the control value, in per cent.
